Source: ChEMBL document CHEMBL3817726, “Chemically Diverse Group I p21-Activated Kinase (PAK) Inhibitors Impart Acute Cardiovascular Toxicity with a Narrow Therapeutic Window” (J Med Chem, 2016)
Activity calls are given as the source filed them. No cut-off for these calls is given here.

Assays:
[1] = species: Rattus norvegicus; conditions: Cerebral cortex, 10 uM
[2] = system: Heart; assay: Cardiotoxicity in Langendorff perfused Sprague-Dawley rat heart assessed as decrease in left ventricular developed pressure at 1.5 to 15 uM treated for 15 mins; type: toxicity, tissue-based; conditions: 0.25 h
Outline: (§1)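 Hearts from Sprague Dawley rats were perfused in a Langendorff preparation and paced via the right atrium at 10-15% above the intrinsic heart rate. Each heart received increasing concentrations of 0, 0.5, 1.5, 5 and 15 µM, for 15 min at each level (n=5). Hemodynamic and electrocardiographic parameters were recorded throughout.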

[3] = system: Heart; assay: Cardiotoxicity in Langendorff perfused Sprague-Dawley rat heart assessed as decrease in dP/dt maximum at 1.5 to 15 uM treated for 15 mins; type: toxicity, tissue-based; conditions: 0.25 h
Outline: as §1

[4] = target: 5-hydroxytryptamine receptor 4 (Homo sapiens) (UniProt Q13639); conditions: CHO, 10 uM
5-hydroxytryptamine receptor 4 (Homo sapiens), sequence (Q13639 whole entry): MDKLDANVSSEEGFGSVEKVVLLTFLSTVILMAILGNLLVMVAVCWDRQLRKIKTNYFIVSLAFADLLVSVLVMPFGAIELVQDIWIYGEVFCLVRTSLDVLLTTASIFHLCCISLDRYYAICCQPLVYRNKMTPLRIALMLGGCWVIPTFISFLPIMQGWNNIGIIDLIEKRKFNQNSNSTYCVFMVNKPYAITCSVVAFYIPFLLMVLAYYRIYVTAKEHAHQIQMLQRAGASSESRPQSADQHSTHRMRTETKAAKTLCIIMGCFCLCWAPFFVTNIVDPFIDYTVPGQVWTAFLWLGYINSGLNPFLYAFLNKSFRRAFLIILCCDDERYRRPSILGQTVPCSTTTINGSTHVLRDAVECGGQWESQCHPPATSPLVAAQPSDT

[5] = target: Sodium channel protein type 1 subunit alpha (Homo sapiens) (UniProt P35498); assay: Inhibition of human Nav1.1 assessed as tonic block of sodium current at 1 to 10 uM treated for 3 mins by automatic parallel patch clamp method
[6] = system: Heart; assay: Cardiotoxicity in Langendorff perfused Sprague-Dawley rat heart assessed as increase in left ventricular systolic pressure at 1.5 to 15 uM treated for 15 mins; type: toxicity, tissue-based; conditions: 0.25 h
Outline: as §1

[7] = system: Heart; assay: Cardiotoxicity in Langendorff perfused Sprague-Dawley rat heart assessed as decrease in dP/dtmax/P at 1.5 to 15 uM treated for 15 mins; type: toxicity, tissue-based; conditions: 0.25 h
Outline: as §1

[8] = target: 5-hydroxytryptamine receptor 2B (Homo sapiens) (UniProt P41595); conditions: CHO, 10 uM
5-hydroxytryptamine receptor 2B (Homo sapiens), sequence (P41595 whole entry): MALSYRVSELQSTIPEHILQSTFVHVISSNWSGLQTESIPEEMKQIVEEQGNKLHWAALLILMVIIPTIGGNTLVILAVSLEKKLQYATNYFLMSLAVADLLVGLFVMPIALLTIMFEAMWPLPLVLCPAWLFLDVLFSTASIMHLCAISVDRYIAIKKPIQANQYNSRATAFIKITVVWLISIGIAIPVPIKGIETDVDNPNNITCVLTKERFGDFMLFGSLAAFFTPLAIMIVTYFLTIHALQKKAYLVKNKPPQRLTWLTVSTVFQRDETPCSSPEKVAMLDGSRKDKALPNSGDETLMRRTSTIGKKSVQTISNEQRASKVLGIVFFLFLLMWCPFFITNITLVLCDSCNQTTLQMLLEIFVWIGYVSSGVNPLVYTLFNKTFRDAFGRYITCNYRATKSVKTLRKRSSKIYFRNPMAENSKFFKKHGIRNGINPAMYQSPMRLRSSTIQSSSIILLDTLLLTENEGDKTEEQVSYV

[9] = target: Tyrosine-protein kinase Lck (Homo sapiens) (UniProt P06239); conditions: 0.1 uM
Tyrosine-protein kinase Lck (Homo sapiens), sequence (P06239 2-509 limits assumed): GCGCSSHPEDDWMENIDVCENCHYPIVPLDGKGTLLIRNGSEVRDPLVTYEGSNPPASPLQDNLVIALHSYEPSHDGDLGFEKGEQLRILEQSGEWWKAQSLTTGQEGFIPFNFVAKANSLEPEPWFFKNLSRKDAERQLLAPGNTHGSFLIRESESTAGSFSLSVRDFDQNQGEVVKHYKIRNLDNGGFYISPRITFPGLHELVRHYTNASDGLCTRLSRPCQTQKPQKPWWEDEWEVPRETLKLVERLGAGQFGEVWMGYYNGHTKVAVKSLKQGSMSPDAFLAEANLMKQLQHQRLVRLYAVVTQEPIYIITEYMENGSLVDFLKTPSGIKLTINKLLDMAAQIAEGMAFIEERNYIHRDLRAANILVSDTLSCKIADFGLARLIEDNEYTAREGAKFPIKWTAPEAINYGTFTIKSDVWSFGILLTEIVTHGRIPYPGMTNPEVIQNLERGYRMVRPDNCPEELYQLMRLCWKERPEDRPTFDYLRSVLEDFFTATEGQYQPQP

[10] = system: Heart; assay: Cardiotoxicity in Langendorff perfused Sprague-Dawley rat heart assessed as loss of 1:1 atrioventricular conduction at 5 to 15 uM treated for 15 mins; type: toxicity, tissue-based; conditions: 0.25 h
Outline: as §1

[11] = system: Heart; assay: Cardiotoxicity in Langendorff perfused Sprague-Dawley rat heart assessed as increase in coronary perfusion pressure at 1.5 to 15 uM treated for 15 mins; type: toxicity, tissue-based; conditions: 0.25 h
Outline: as §1

[12] = system: Mus musculus; assay: fCmax associated with acute adverse effect in mouse at 30 to 60 mg/kg, po; type: ADME, organism-based; conditions: in vivo
Outline: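 Mouse tolerability studies at multiple doses, oral or intraperitoneal. Minimum unbound plasma concentration associated with adverse effects (total Cmax converted to unbound) compared with IC50 for inhibition of MEK1 S298 phosphorylation in cells.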

[13] = system: MDR1; assay: Permeability across apical to basolateral side in MDCK cells expressing MDR1; type: ADME, cell-based, Canis lupus familiaris; conditions: dog, read-out: permeability
[14] = target: Serine/threonine-protein kinase PAK 3 (Homo sapiens) (UniProt O75914); conditions: 0.1 uM
[15] = target: Voltage-gated inwardly rectifying potassium channel KCNH2 (Homo sapiens, UniProt Q12809); assay: Inhibition of human ERG expressed in mammalian cells treated for 3 mins by automatic parallel patch clamp method; type: cell-based; conditions: 0.05 h
Voltage-gated inwardly rectifying potassium channel KCNH2, sequence (Q12809 whole entry): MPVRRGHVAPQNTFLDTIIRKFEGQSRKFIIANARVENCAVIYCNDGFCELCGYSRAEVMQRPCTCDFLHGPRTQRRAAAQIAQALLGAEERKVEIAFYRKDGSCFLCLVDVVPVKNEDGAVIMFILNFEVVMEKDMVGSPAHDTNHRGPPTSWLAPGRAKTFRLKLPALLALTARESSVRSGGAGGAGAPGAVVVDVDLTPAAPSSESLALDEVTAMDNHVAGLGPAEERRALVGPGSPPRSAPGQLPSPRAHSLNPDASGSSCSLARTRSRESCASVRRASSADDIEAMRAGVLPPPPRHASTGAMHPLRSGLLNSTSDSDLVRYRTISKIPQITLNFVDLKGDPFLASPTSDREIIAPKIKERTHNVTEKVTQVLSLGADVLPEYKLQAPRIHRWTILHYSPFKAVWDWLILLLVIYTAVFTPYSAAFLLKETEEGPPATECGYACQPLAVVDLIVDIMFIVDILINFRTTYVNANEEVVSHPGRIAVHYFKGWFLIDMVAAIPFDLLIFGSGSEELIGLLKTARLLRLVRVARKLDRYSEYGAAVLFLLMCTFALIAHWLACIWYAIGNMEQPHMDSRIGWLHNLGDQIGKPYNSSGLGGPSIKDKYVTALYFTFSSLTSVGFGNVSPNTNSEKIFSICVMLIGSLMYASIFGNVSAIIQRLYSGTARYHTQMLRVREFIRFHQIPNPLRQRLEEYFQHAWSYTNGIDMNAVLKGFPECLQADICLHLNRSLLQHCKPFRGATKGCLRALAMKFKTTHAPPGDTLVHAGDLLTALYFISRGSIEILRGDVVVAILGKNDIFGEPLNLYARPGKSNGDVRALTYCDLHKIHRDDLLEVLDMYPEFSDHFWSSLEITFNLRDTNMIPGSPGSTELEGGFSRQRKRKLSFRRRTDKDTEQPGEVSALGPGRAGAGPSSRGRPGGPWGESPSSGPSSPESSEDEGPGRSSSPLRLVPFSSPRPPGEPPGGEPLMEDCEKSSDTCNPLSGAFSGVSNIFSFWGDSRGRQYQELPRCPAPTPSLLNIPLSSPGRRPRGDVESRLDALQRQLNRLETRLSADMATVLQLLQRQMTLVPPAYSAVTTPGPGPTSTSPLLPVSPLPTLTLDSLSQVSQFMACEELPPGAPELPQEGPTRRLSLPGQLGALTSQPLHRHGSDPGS

[16] = target: T1, Sodium channel protein type 5 subunit alpha (Homo sapiens, UniProt Q14524); assay: Inhibition of human Nav1.5 expressed in CHO cells assessed as tonic block of sodium current at 1 to 10 uM treated for 3 mins by automatic parallel patch clamp method; type: cell-based; conditions: 0.05 h
T1 sequence (Q14524 whole entry): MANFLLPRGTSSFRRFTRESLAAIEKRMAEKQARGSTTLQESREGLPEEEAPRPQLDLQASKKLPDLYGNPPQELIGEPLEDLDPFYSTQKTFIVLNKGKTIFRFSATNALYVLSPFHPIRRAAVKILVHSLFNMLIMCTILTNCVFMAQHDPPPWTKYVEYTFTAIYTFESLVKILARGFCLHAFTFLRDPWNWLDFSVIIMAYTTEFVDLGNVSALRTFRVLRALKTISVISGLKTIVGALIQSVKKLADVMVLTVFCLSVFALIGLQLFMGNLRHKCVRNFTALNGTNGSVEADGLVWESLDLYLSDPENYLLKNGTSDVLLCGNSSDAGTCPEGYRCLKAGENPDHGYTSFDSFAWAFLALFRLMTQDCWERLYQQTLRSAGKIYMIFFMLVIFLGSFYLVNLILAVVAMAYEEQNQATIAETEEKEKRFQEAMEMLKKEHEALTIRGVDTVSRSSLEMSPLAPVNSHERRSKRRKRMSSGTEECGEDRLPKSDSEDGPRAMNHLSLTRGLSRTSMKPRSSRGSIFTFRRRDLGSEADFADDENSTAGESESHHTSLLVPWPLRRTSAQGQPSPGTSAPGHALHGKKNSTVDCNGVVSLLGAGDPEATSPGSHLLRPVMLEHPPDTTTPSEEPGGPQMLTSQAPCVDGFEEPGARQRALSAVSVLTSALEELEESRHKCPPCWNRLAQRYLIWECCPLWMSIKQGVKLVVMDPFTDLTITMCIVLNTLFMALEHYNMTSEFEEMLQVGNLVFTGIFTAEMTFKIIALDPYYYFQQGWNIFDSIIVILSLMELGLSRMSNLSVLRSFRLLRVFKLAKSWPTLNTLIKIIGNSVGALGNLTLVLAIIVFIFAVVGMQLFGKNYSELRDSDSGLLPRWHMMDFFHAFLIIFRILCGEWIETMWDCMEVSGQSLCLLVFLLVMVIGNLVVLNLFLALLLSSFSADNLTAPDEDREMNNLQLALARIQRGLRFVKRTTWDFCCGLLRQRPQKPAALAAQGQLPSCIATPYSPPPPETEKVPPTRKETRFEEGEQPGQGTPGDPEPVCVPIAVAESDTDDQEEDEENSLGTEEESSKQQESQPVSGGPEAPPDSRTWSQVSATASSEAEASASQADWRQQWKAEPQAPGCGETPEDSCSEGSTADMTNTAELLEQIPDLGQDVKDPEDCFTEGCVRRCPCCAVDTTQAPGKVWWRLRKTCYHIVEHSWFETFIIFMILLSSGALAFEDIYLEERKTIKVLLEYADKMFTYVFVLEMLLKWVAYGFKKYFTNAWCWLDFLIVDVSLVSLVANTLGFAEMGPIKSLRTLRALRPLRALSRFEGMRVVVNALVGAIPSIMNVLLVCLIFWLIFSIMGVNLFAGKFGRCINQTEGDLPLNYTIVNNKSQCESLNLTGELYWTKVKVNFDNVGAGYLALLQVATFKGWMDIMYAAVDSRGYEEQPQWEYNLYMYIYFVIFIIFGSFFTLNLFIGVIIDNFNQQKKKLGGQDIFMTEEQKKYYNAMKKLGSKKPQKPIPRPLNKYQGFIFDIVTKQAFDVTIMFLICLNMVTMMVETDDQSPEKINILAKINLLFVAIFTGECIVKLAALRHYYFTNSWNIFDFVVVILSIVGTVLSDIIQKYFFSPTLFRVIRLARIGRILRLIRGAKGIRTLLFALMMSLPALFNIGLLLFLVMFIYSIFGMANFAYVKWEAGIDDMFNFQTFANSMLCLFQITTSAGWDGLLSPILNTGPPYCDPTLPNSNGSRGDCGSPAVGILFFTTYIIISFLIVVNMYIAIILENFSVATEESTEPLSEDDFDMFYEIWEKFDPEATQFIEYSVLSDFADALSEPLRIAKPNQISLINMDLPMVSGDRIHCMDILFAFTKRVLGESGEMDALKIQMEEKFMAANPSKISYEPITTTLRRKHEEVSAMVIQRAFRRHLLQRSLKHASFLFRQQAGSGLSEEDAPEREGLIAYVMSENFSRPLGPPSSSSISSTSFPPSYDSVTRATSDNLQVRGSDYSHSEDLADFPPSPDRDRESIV

[17] = target: 5-hydroxytryptamine receptor 1B (Rattus norvegicus) (UniProt P28564); conditions: Cerebral cortex, 10 uM
5-hydroxytryptamine receptor 1B (Rattus norvegicus), sequence (P28564 whole entry): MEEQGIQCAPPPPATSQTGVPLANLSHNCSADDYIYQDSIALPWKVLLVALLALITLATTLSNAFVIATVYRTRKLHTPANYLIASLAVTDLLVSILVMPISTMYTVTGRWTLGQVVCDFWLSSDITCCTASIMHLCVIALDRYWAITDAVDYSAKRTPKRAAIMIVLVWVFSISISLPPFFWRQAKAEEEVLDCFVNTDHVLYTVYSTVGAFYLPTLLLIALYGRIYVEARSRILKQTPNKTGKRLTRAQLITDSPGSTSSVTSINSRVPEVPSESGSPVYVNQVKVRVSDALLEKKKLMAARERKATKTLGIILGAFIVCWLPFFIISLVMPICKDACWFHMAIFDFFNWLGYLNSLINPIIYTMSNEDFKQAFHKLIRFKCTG

[18] = system: NCI-H292; assay: Antitumor activity against human NCI-H292 cells xenografted in mouse assessed as tumor growth inhibition at 25 mg/kg, po bid relative to control; type: functional; conditions: read-out: TGI
[19] = target: Sodium/potassium-transporting ATPase (Homo sapiens) (UniProt P05023+P14415+P05026+P50993+P54709+P13637+Q13733+P54710); conditions: 30 uM
[20] = Fraction unbound in mouse plasma at 30 to 60 mg/kg, po; type: ADME, organism-based
[21] = Antitumor activity against human MDA-MB-175 cells xenografted in mouse assessed as tumor growth inhibition at 25 mg/kg, po bid relative to control; type: functional; conditions: read-out: TGI
[22] = target: Serine/threonine-protein kinase 26 (Homo sapiens) (UniProt Q9P289); conditions: 0.1 uM
[23] = system: Mus musculus; assay: In vivo inhibition of PAK1/2 in human NCI-H292 cells xenografted in mouse assessed as phosphorylation of MEK1 at serine 298 at 25 mg/kg, po bid; type: functional, organism-based
[24] = system: Heart; assay: Cardiotoxicity in Langendorff perfused Sprague-Dawley rat heart assessed as increase in PR interval at 5 uM treated for 15 mins; type: toxicity, tissue-based; conditions: 0.25 h
Outline: as §1

[25] = Cmax associated with acute adverse effect in mouse at 30 to 60 mg/kg, po; type: ADME, organism-based; conditions: in vivo
Outline: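 Mouse tolerability studies tested multiple doses, given orally or intraperitoneally. Plasma drug concentrations were measured, including at a 15 min time point. The minimum concentration associated with adverse clinical signs or death was taken as the adverse Cmax and was converted to an unbound value.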

[26] = target: Voltage-dependent T-type calcium channel subunit alpha-1H (Homo sapiens) (UniProt O95180); assay: Inhibition of human Cav3.2 expressed in HEK293 cells at 1 to 10 uM treated for 3 mins by automatic parallel patch clamp method; type: cell-based
[27] = target: 5-hydroxytryptamine receptor 2A (Homo sapiens) (UniProt P28223); conditions: HEK293, 10 uM
[28] = target: T1, Sodium channel protein type 5 subunit alpha; assay: Inhibition of human Nav1.5 expressed in CHO cells assessed as phasic block of sodium current at 1 to 10 uM treated for 3 mins by automatic parallel patch clamp method; type: cell-based; conditions: 0.05 h
[29] = target: Serine/threonine-protein kinase 24 (Homo sapiens) (UniProt Q9Y6E0); conditions: 0.1 uM
[30] = species: Homo sapiens; assay: Inhibition of Na+/Ca2+ ATPase (unknown origin) at 30 uM
[31] = system: Heart; assay: Cardiotoxicity in Langendorff perfused Sprague-Dawley rat heart assessed as ventricular fibrillation at 5 uM treated for 15 mins; type: toxicity, tissue-based; conditions: 0.25 h
Outline: as §1

[32] = system: Heart; assay: Cardiotoxicity in Langendorff perfused Sprague-Dawley rat heart assessed as increase in PR interval at 15 uM treated for 15 mins; type: toxicity, tissue-based; conditions: 0.25 h
Outline: as §1

[33] = system: Heart; assay: Cardiotoxicity in Langendorff perfused Sprague-Dawley rat heart assessed as decrease in dP/dt minimum at 1.5 to 15 uM treated for 15 mins; type: toxicity, tissue-based; conditions: 0.25 h
Outline: as §1

[34] = target: Serine/threonine-protein kinase 25 (Homo sapiens) (UniProt O00506); conditions: 0.1 uM
[35] = system: Heart; assay: Cardiotoxicity in Langendorff perfused Sprague-Dawley rat heart assessed as increase in left ventricular end diastolic pressure at 1.5 to 15 uM treated for 15 mins; type: toxicity, tissue-based; conditions: 0.25 h
Outline: as §1

[36] = target: Sodium channel protein type 1 subunit alpha (Homo sapiens) (UniProt P35498); assay: Inhibition of human Nav1.1 assessed as phasic block of sodium current at 1 to 10 uM treated for 3 mins by automatic parallel patch clamp method
[37] = system: Heart; assay: Cardiotoxicity in Langendorff perfused Sprague-Dawley rat heart assessed as decrease in dP/dtmax/P at 40 mmHg at 1.5 to 15 uM treated for 15 mins; type: toxicity, tissue-based; conditions: 0.25 h
Outline: as §1

CNc1ncc2cc(-c3ccc(-c4cccc(C)n4)cc3Cl)c(=O)n(C[C@H]3OC[C@H](N)CO3)c2n1
inhibition [1]: > 75% | Activity [2]: Toxic | Activity [3]: Toxic | inhibition [4]: > 75% | inhibition [5]: inactive | Activity [6]: Toxic | Activity [7]: Toxic | inhibition [8]: > 75% | inhibition [9]: > 75% | Activity [10]: Toxic | Activity [11]: 64% | fCmax [12]: 0.16 µM | Papp A→B [13]: 0.3 ×10⁻⁶ cm/s | inhibition [14]: > 75% | inhibition (INH) [15]: Not Active | inhibition (INH) [16]: Not Active | inhibition [17]: > 75% | inhibition in vivo at 25 mg/kg [18]: 60% | inhibition [19]: inactive | fraction unbound [20]: 0.003 | inhibition in vivo at 25 mg/kg [21]: 60% | inhibition [22]: > 75% | inhibition [23]: Active | Activity [24]: 37% | Cmax [25]: 55 µM | inhibition [26]: inactive | inhibition [27]: > 75% | inhibition (INH) [28]: Not Active | inhibition [29]: > 75% | inhibition [30]: inactive | Activity [31]: Toxic | Activity [32]: 34% | Activity [33]: Toxic | inhibition [34]: > 75% | Activity [35]: Toxic | inhibition [36]: inactive | Activity [37]: Toxic
